# Activity calls are given as the source filed them. No cut-off for these calls is given here.
# Assays:
# Bel-7402 [1] = test: Induction of apoptosis in human BEL-7402 cells […] by methyl green-pyronin staining method; assay type: functional, cell-based
# Bel-7402 [2] = test: Cytotoxicity against human BEL-7402 cells assessed as photo-induced growth inhibition upto 2.5 ug/mL after 24 hrs in dark by MTT assay; assay type: functional; design: scale not given: the % may be the effect or the level left
# Outline: (§1)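 Human hepatoma BEL-7402 cells were incubated with compound (0.03125–2.5 µg/mL) in the dark for 24 h at 37 °C. Cells in the light arm were then irradiated with a 670 nm laser at 10 J/cm² (56 mW/cm² for 3 min); dark-arm cells were not irradiated. Cells were then incubated for 24 h at 37 °C and survival was read by MTT in triplicate. IC50 was reported with 95% confidence limits.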
# Bel-7402 [3] = test: Cytotoxicity against human BEL-7402 cells assessed as photo-induced growth inhibition after 24 hrs in dark by MTT assay; assay type: functional, cell-based; conditions: Bel-7402, 24 h; outline: as §1
Structure (SMILES),Activity (Bel-7402 [1]),Activity (Bel-7402 [2]) [%],IC50 (Bel-7402 [3]) [µg/mL]
CCC1=C(C)c2cc3[nH]c(cc4nc(c5c6[nH]c(cc1n2)c(C)c6C(=O)C5C(=O)OC)C(CCC(=O)OC)=C4C)[C@@]1(C)C3=CC=C(C(=O)OC)[C@H]1C(=O)OC (some centres undefined),Active,>92,0.26
CCC1=C(C)c2cc3[nH]c(cc4nc(c(C(=O)OC)c5[nH]c(cc1n2)c(C)c5C(=O)OC)C(CCC(=O)OC)=C4C)[C@@]1(C)C3=CC=C(C(=O)OC)[C@H]1C(=O)OC,,>92,0.27
CCC1=C(C)c2cc3[nH]c(cc4nc(c(CC(=O)OC)c5[nH]c(cc1n2)c(C)c5C(=O)OC)C(CCC(=O)OC)=C4C)[C@@]1(C)C3=CC=C(C(=O)OC)[C@H]1C(=O)OC,,>92,1.32
CCC1=C(C)c2cc3[nH]c(cc4nc(c(C)c5[nH]c(cc1n2)c(C)c5C(=O)OC)C(CCC(=O)OC)=C4C)[C@@]1(C)C3=CC=C(C(=O)OC)[C@H]1C(=O)OC,,>92,0.47
